# In ChEMBL document CHEMBL3232971, “Synthesis and in vitro evaluation of 12-(substituted aminomethyl) berberrubine derivatives as anti-diabetics” (2014):
# Activity calls are given as the source filed them. The calls are words filed in the database; no cut-off is given here.
# Legend:
# [1] = system: 3T3-L1; assay: Reversal of high glucose-induced insulin resistance in mouse 3T3L1 cells; format: functional, cell-based
# Outline: (§1)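 Mouse 3T3-L1 preadipocytes were grown in high-glucose DMEM with 10% FBS and phenol red. At 90% confluence they were differentiated for 4 days with FBS, insulin, dexamethasone and IBMX. Cells were replated and kept 2 days in FBS medium. Insulin resistance was induced over 4 days with low insulin and high dexamethasone. Cells were then treated with sample in phenol red-free high-glucose DMEM, at three concentrations. Controls were normal differentiated cells (blank) and untreated insulin-resistant cells (negative); rosiglitazone was the positive control.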
# [2] = system: 3T3-L1; assay: Reversal of high glucose-induced insulin resistance in mouse 3T3L1 cells assessed as relative sensitization rate at 10 umol/ml relative to rosiglitazone; format: functional; outline: as §1
# [3] = system: 3T3-L1; assay: Reversal of high glucose-induced insulin resistance in mouse 3T3L1 cells assessed as relative sensitization rate at 1 umol/ml relative to rosiglitazone; format: functional; outline: as §1
# [4] = system: 3T3-L1; assay: Reversal of high glucose-induced insulin resistance in mouse 3T3L1 cells assessed as relative sensitization rate at 0.10 umol/ml relative to rosiglitazone; format: functional; outline: as §1
# [5] = system: L6; assay: Increase in glucose transport in rat L6 cells assessed as sensitization rate at 10 umol/ml; format: functional
# Outline: (§2)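 Rat L6 myoblasts were grown 24 h in high-glucose DMEM with 10% FBS and phenol red. They were differentiated to myotubes in high-glucose DMEM with 2% FBS for 6–8 days, with medium changed every 48 h. Cells were then starved serum-free overnight, and 4–6 h without serum or glucose. Samples were added in serum-free DMEM with 20 mmol glucose for 16–24 h. Supernatant glucose was read by kit at OD 490 nm. Sensitization rate = (negative OD − sample OD)/(negative OD − blank OD) × 100%, tested at two concentrations.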
# [6] = system: L6; assay: Increase in glucose transport in rat L6 cells assessed as sensitization rate at 1 umol/ml; format: functional; outline: as §2
# [7] = system: 3T3-L1; assay: Reversal of high glucose-induced insulin resistance in mouse 3T3L1 cells assessed as insulin sensitization relative to rosiglitazone; format: functional; outline: as §1
# [8] = system: 3T3-L1; assay: Reversal of high glucose-induced insulin resistance in mouse 3T3L1 cells at 1 umol/ml; format: functional, cell-based; outline: as §1
SMILES,Activity [1],Activity [2],Activity [3],Activity [4],Activity [5],Activity [6],fold change (FC) [7],Activity [8]
COc1cc(CN2CCOCC2)c2cc3[n+](cc2c1O)CCc1cc2c(cc1-3)OCO2.[Cl-],Dose-dependent effect,115.14%,68.72%,28.22%,57.22%,26.16%,,
COc1cc(CN(C)C)c2cc3[n+](cc2c1O)CCc1cc2c(cc1-3)OCO2.[Cl-],,51.59%,-17.72%,-16.79%,78.5%,51.3%,,
COc1cc(CN2CCN(C)CC2)c2cc3[n+](cc2c1O)CCc1cc2c(cc1-3)OCO2.[Cl-],Dose-dependent effect,126.29%,90.23%,-1.09%,48.55%,41.9%,1.26,Active
CCN(CC)Cc1cc(OC)c(O)c2c[n+]3c(cc12)-c1cc2c(cc1CC3)OCO2.[Cl-],,75.63%,23.48%,2.03%,48.83%,5.81%,,
COc1cc(CN2CCCCC2)c2cc3[n+](cc2c1O)CCc1cc2c(cc1-3)OCO2.[Cl-],Dose-dependent effect,102.93%,41.02%,8.33%,43.53%,15.78%,,
COc1cc(CN2CCN(C(=O)OC(C)(C)C)CC2)c2cc3[n+](cc2c1O)CCc1cc2c(cc1-3)OCO2.[Cl-],Dose-dependent effect,107.3%,3.14%,-43.33%,52.51%,23.32%,,
COc1ccc2cc3[n+](cc2c1OC)CCc1cc2c(cc1-3)OCO2.[Cl-] [BERBERINE CHLORIDE],,74.23%,13.27%,-2.93%,43.28%,21.3%,,
COc1cc(CN2CCCC2)c2cc3[n+](cc2c1O)CCc1cc2c(cc1-3)OCO2.[Cl-],,73.15%,-12.1%,-22.09%,40.73%,7.95%,,
COc1cc(CN(Cc2ccccc2)Cc2ccccc2)c2cc3[n+](cc2c1O)CCc1cc2c(cc1-3)OCO2.[Cl-],,65.58%,-9.51%,-17.34%,70.02%,28.39%,,
COc1cc(CN(C(C)C)C(C)C)c2cc3[n+](cc2c1O)CCc1cc2c(cc1-3)OCO2.[Cl-],Dose-dependent effect,112.25%,28.02%,-64.34%,46.08%,17.97%,,
COc1cc(CN(c2ccccc2)c2ccccc2)c2cc3[n+](cc2c1O)CCc1cc2c(cc1-3)OCO2.[Cl-],,96.66%,62.08%,33.38%,53.05%,12.43%,,
